# MT stabilizer: microtubule stabilizers in HeLa cells | 200,000 compounds, 0.83% hits | HeLa tubulin immunostaining HCS, 24 h; share of cells brighter than vehicle mean+2SD | % tubulin-high responders, % at 10 µM | AID 2205;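 active = plate Z-score above 3 for both tubulin-high and condensed-nucleus cell shares, with cell loss under 80%, at 10 µM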;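 also: anti alpha tubulin signal scored within the nucleus-defined area of each cell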
# KCC2 mod: KCC2 (human) Cl- transport modulation. 190,000 compounds, 2.2% hits. B-score of Tl+ flux slope (higher = more flux/activation; lower = inhibition) at 10 µM. KCC2 cells, thallium flux FluoZin-2 fluorescence;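 active = thallium flux slope and its plate-corrected score both differing from the plate sample mean at a set confidence after two filtering rounds, in either direction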;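 also: slope of fluorescence scaled to starting intensity during 10 to 20 s after thallium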
# ROMK mod: modulates human ROMK potassium channel activity. P48048. Tet-inducible ROMK, thallium flux fluorescence; actives lie on both sides. B-score at 10 µM. 130,000 compounds, 2% hits;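 active = signal ratio slope over the read window, or its plate-corrected B-score, at least 3 SD from the plate mean, either direction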;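 also: B-score of the F/F0 ratio slope over 7 to 12 s after thallium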
# Target sequence (P48048 whole entry, looked up): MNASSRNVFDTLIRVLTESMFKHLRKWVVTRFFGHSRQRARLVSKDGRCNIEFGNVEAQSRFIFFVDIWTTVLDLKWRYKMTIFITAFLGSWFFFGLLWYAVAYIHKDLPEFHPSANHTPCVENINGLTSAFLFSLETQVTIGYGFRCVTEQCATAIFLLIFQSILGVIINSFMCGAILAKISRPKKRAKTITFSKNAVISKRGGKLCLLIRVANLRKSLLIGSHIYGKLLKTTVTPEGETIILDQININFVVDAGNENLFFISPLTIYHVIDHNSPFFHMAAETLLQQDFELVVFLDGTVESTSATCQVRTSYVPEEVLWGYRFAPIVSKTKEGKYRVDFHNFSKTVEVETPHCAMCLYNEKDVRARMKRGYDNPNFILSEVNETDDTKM
# DTT redox prof: compounds producing H2O2 with reducing agent – biochemical, NIH compound library profiling, artefact control for MLSCN library redox annotation, primary screen; DTT-dependent redox cycling H2O2, phenol red/HRP absorbance; 100% = 100 µM peroxide control, 0% = buffer; activation, % at 10 µM; 200,000 compounds, 0.03% hits; AID 878;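 active = activation of at least 50% relative to the plate's high and low controls in the primary single-dose screen; inactive = activation below 50%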;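 also: compound incubated with DTT at 0.8 mM final as the reducing agent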
# b-catenin transl: beta-catenin nuclear translocation modulation. nuclear translocation activity, % at 5 µM. HeLa beta-catenin nuclear translocation, immunofluorescence imaging. 190,000 compounds, 0.3% hits;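 active = nuclear translocation activity above 50% at 5 µM, with a well cell count of 50 or more; inconclusive = wells under 50 cells across six images, flagged as toxic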;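 also: per-cell ratio of nuclear to cytoplasmic median beta-catenin stain intensity; plate controls were DMSO negative control for no effect and GSK-3 inhibitor IX positive control for full effect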
#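 assay system = human HeLa cells, endogenous beta-catenin | times = compound treatment 24 h, 37°C, 5% CO2 | detection = Anti-beta-catenin immunofluorescence on PFA-fixed, Triton-permeabilized cells, DAPI nuclei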
# An asterisk follows results filed as active; ? = inconclusive; nt = no result given. Sampled rows, rich in hits. Any-hit rate of the full collection: about 3.7%.
SMILES,MT stabilizer,KCC2 mod,ROMK mod,DTT redox prof,b-catenin transl
CN1CCN(C(c2ccc(F)cc2)c2nnnn2Cc2cccs2)CC1 (configuration not stated),8,0.4,nt,-2,-4
CCOc1ccc(S(=O)(=O)N2c3ccccc3CC2C)cc1 (configuration not stated),17*,-1.3,nt,-1,163*
CCn1c2ccccc2c2cc(/C=N/NC(=O)c3ccncc3)ccc21,13*,-0.78,0.086,2,20
O=C(Nc1nc(-c2ccccn2)cs1)c1ccc(Br)s1,4,39*,nt,1,3
CCC(C(=O)NCc1ccco1)N(C(=O)CNS(=O)(=O)c1ccc(C)cc1)c1ccccc1OC (configuration not stated),3,nt,0.79,0,-2
CCN(CC)C(=O)C1CCN(Cc2cccc(OCc3ccccc3)c2)CC1,5,-0.28,-3.1*,2,-4
O=C(Nc1ccccc1)c1nn(-c2ccccc2)c(=O)cc1C(F)(F)F,16*,0.17,nt,2,1
CCn1c(O)c(C=C2N=c3ccccc3=N2)sc1=S,3,-0.31,0.13,-1,-2
Cc1ccc(-c2nnnn2C2C/C(=N\NC(N)=S)C3OCC2O3)cc1 (configuration not stated),3,0.041,0.3,0,-1
S=c1[nH]nc(COc2ccccc2)n1C1CCCCC1,1,12*,0.26,3,nt
O=C(N/N=C/c1ccncc1)c1ccccc1,2,-1.2,nt,2,-1
Clc1ccc2[nH]c3c(c2c1)CCc1cn[nH]c1-3,16*,-0.72,nt,0,13
CCc1ccc(S(=O)(=O)Nc2cc(SCC(=O)O)c(O)c3ccccc23)cc1,3,-1.4,0,-1,1
O=C1NC(=Nc2ccccc2)S/C1=C\c1cccn1-c1ccccc1,21*,-0.043,0.61,0,10
Cc1ccc(-c2nc(Nc3cccc(C)c3)sc2CC(=O)O)cc1,7,-4.2*,nt,1,0
COc1ccc(NC(=O)c2nc(C)c(C3(C)CC(c4cccnc4)=NO3)s2)cc1 (configuration not stated),nt,0.69,nt,nt,76*
COc1cc(/C=N/n2cnc3scc(-c4cccs4)c3c2=O)cc(OC)c1OC,30*,-0.3,0.46,0,2
O=C(NC(=S)N(CCO)Cc1ccccc1)c1ccc(S(=O)(=O)N2CCCC2)cc1,2,-0.4,0.47,0,-4
O=C(/C=C/c1ccc([N+](=O)[O-])cc1)c1cccs1,nt,-0.1,nt,nt,1
N#CC1=C2SCC(O)(c3ccccc3)N2C(=O)CC1c1ccccc1 (configuration not stated),34*,-0.27,1,-1,46
S=C(Nc1ccccc1)Nc1cccc(Br)c1,7,1.3,-0.025,-1,0
CCOC(=O)C1=C(N)n2c(s/c(=C/c3ccco3)c2=O)=C(C(=O)OC)C1c1ccco1 (configuration not stated),46*,0.64,2,3,-4
CC(C)(CN1CCN(Cc2ccccc2)CC1)NS(=O)(=O)c1ccccc1,nt,-1.6,nt,nt,2
Cc1cc(C)c2c(c1)/C(=N/NC(=S)Nc1ccc(F)cc1)CCC2,2,2.9*,2.3,-1,-2
COc1ccc(O)c(C(=O)c2cnc3nc4ccccc4n3c2)c1,28*,-0.35,0.35,0,76*
SMILES,MT stabilizer,KCC2 mod,ROMK mod,DTT redox prof,b-catenin transl
CCCc1cc2c(cc1NC(=O)c1ccc(C)cc1)OCO2,3,-0.5,-0.22,-3,0
Fc1ccc(Br)cc1C1C=C(c2ccc(Br)s2)Nc2ncnn21 (configuration not stated),6,0.0015,nt,0,50*
CCCOc1ccccc1C1CC(=O)NC2=C1C(=O)CCC2 (configuration not stated),55,0.66,nt,0,97*
Cc1ccc(C(=O)Nc2ccc(C(=O)N/N=C/c3c[nH]c4ccccc34)cc2)cc1,3,-0.84,0.26,0,-1
CCOC(=O)c1sc(C)c2c1NC(C)(c1ccccc1)NC2=O (configuration not stated),3,0.49,nt,-2,4
COc1ccc(N=Cc2cc3c(cc2O)OC(N)=C(C#N)C3c2ccccc2)cc1 (configuration not stated),5,-0.8,nt,1,-1
CN(Cc1ccccc1)S(=O)(=O)c1ccc(NC(=S)NC(=O)C2CCCC2)cc1,28*,nt,nt,-3,1
